Results on 3 molecules are retold here after ChEMBL document CHEMBL3621200, “Toward the discovery of dual HCMV-VZV inhibitors: Synthesis, structure activity relationship analysis, and cytotoxicity studies of long chained 2-uracil-3-yl-N-(4-phenoxyphenyl)acetamides” (Bioorg Med Chem, 2015).

Active and inactive are the calls of the source. No cut-off for these calls is given here.

As usually defined, the EC50 is the concentration giving half of the maximal effect.

One data set has as its system Feline coronavirus. The experiment in a line: Antiviral activity against Feline coronavirus. The format is functional, organism-based.
Conditions: not given
With `O=C(Cn1c(=O)c(I)cn(CCCCCOc2ccc(Br)cc2)c1=O)Nc1ccc(Oc2ccccc2)cc1`, the inhibition result is “inactive”.
The same measure, in the same setting: with `O=C(Cn1c(=O)ccn(COCCOCc2ccc(Br)cc2)c1=O)Nc1ccc(Oc2ccccc2)cc1` the entry was “inactive”.
For `O=C(Cn1c(=O)ccn(Cc2ccc(Oc3ccc(Br)cc3)cc2)c1=O)Nc1ccc(Oc2ccccc2)cc1`, the inhibition result is “inactive”.

The next data set has as its system Coxsackievirus B4. The data set can be described thus: Antiviral activity against Human coxsackievirus B4. The format is functional, organism-based.
Conditions: not given
`O=C(Cn1c(=O)c(I)cn(CCCCCOc2ccc(Br)cc2)c1=O)Nc1ccc(Oc2ccccc2)cc1`: the inhibition result was “inactive”.
Same read-out and setting: with `O=C(Cn1c(=O)ccn(COCCOCc2ccc(Br)cc2)c1=O)Nc1ccc(Oc2ccccc2)cc1` the entry was “inactive”.
Still for that read-out and setting: with `O=C(Cn1c(=O)ccn(Cc2ccc(Oc3ccc(Br)cc3)cc2)c1=O)Nc1ccc(Oc2ccccc2)cc1` the entry was “inactive”.

Tested on in another data set: not listed separately
The experiment in a line: Cytotoxicity against human cytomegalovirus infected HEL cells assessed as alteration of cell morphology incubated for 3 days by microscopy. It counts as cell-based. The conditions noted are these: HEL cells infected with human cytomegalovirus. The essentials:
(§1)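 Cytotoxicity was given as the minimum cytotoxic concentration (MCC): the compound concentration causing a microscopically detectable change in HEL cell morphology.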
As for `O=C(Cn1c(=O)c(I)cn(CCCCCOc2ccc(Br)cc2)c1=O)Nc1ccc(Oc2ccccc2)cc1`, the MCC at 72 h was 100 µM.
The same measure, in the same setting: with `O=C(Cn1c(=O)ccn(COCCOCc2ccc(Br)cc2)c1=O)Nc1ccc(Oc2ccccc2)cc1` the figure was 100 µM; with `O=C(Cn1c(=O)ccn(Cc2ccc(Oc3ccc(Br)cc3)cc2)c1=O)Nc1ccc(Oc2ccccc2)cc1`, 4 µM.

The test system of a further data set is Human alphaherpesvirus 2. The experiment in a line: Antiviral activity against HSV2 Lyons. It counts as functional, organism-based.
Conditions: not given
Put shortly: (§2)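 Confluent cell monolayers in 96-well plates were inoculated with 100 CCID50 of virus together with varying compound concentrations. Cytopathicity was scored once it reached completion in untreated infected controls.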
Consider `O=C(Cn1c(=O)c(I)cn(CCCCCOc2ccc(Br)cc2)c1=O)Nc1ccc(Oc2ccccc2)cc1`, for which the inhibition entry is “inactive”.
Still for that read-out and setting: with `O=C(Cn1c(=O)ccn(COCCOCc2ccc(Br)cc2)c1=O)Nc1ccc(Oc2ccccc2)cc1` the entry was “inactive”; with `O=C(Cn1c(=O)ccn(Cc2ccc(Oc3ccc(Br)cc3)cc2)c1=O)Nc1ccc(Oc2ccccc2)cc1`, “inactive”.

For the next data set, the system named is Influenza B virus. The data set can be described thus: Antiviral activity against Influenza B virus. It counts as functional, organism-based.
Conditions: not given
The essentials: (§3)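 Confluent cell monolayers (HEL, Vero, HeLa or MDCK) in 96-well plates were infected with 100 CCID50 of virus in the presence of varying compound concentrations. Cytopathicity was scored once it reached completion in untreated infected controls.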
For the molecule `O=C(Cn1c(=O)c(I)cn(CCCCCOc2ccc(Br)cc2)c1=O)Nc1ccc(Oc2ccccc2)cc1`, the inhibition result is “inactive”.
The same measure, in the same setting: the result for `O=C(Cn1c(=O)ccn(COCCOCc2ccc(Br)cc2)c1=O)Nc1ccc(Oc2ccccc2)cc1` reads “inactive”; that for `O=C(Cn1c(=O)ccn(Cc2ccc(Oc3ccc(Br)cc3)cc2)c1=O)Nc1ccc(Oc2ccccc2)cc1`, “inactive”.

The subject of a further data set is Influenza A virus H3N2. The data set can be described thus: Antiviral activity against Influenza A virus H3N2. The format is functional, organism-based.
Conditions: not given
The essentials:
as §3
`O=C(Cn1c(=O)c(I)cn(CCCCCOc2ccc(Br)cc2)c1=O)Nc1ccc(Oc2ccccc2)cc1`: the inhibition result was “inactive”.
On the same count and under the same terms, with `O=C(Cn1c(=O)ccn(COCCOCc2ccc(Br)cc2)c1=O)Nc1ccc(Oc2ccccc2)cc1` the entry was “inactive”; with `O=C(Cn1c(=O)ccn(Cc2ccc(Oc3ccc(Br)cc3)cc2)c1=O)Nc1ccc(Oc2ccccc2)cc1`, “inactive”.

For the next data set, the system named is Human immunodeficiency virus 1. The experiment in a line: Antiviral activity against HIV1 3B infected in human CEM cells assessed as reduction in virus- induced cytopathicity incubated for 4 to 5 days by microscopy based virus syncytium formation assay. The format is functional, organism-based. The conditions noted are these: CCRF-CEM. Put shortly: (§4)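 CEM cells at ~3 × 10^5 cells/mL, infected with 100 CCID50 of HIV per mL in the presence of compound dilutions. Incubated 4–5 days at 37 °C in humidified CO2. Syncytium (giant cell) formation scored by microscopy.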
Background: Cytopathic effects are the visible damage that an infection or toxin causes in cultured cells.
On to `O=C(Cn1c(=O)c(I)cn(CCCCCOc2ccc(Br)cc2)c1=O)Nc1ccc(Oc2ccccc2)cc1`, for which the inhibition result was “inactive”.
In the case of `O=C(Cn1c(=O)ccn(COCCOCc2ccc(Br)cc2)c1=O)Nc1ccc(Oc2ccccc2)cc1`, the inhibition entry is “inactive”.
On the same count and under the same terms, the result for `O=C(Cn1c(=O)ccn(Cc2ccc(Oc3ccc(Br)cc3)cc2)c1=O)Nc1ccc(Oc2ccccc2)cc1` reads “inactive”.

The test system of another data set is Punta Toro virus. The data set can be described thus: Antiviral activity against Punta Toro virus. The format is functional, organism-based.
Conditions: not given
Take `O=C(Cn1c(=O)c(I)cn(CCCCCOc2ccc(Br)cc2)c1=O)Nc1ccc(Oc2ccccc2)cc1`: the inhibition result is “inactive”.
`O=C(Cn1c(=O)ccn(COCCOCc2ccc(Br)cc2)c1=O)Nc1ccc(Oc2ccccc2)cc1`: the inhibition entry is “inactive”.
Still for that read-out and setting: the result for `O=C(Cn1c(=O)ccn(Cc2ccc(Oc3ccc(Br)cc3)cc2)c1=O)Nc1ccc(Oc2ccccc2)cc1` reads “inactive”.

Another data set deals with Human immunodeficiency virus 2. The experiment in a line: Antiviral activity against HIV2 ROD infected in human CEM cells assessed as reduction in virus- induced cytopathicity incubated for 4 to 5 days by microscopy based virus syncytium formation assay. The following applies: ISOLATE ROD, CCRF-CEM. It counts as functional, organism-based. Put shortly: as §4
For `O=C(Cn1c(=O)c(I)cn(CCCCCOc2ccc(Br)cc2)c1=O)Nc1ccc(Oc2ccccc2)cc1`, the inhibition entry is “inactive”.
As to `O=C(Cn1c(=O)ccn(COCCOCc2ccc(Br)cc2)c1=O)Nc1ccc(Oc2ccccc2)cc1`, the inhibition entry is “inactive”.
`O=C(Cn1c(=O)ccn(Cc2ccc(Oc3ccc(Br)cc3)cc2)c1=O)Nc1ccc(Oc2ccccc2)cc1`: the inhibition entry is “inactive”.

Another data set has as its system Human respirovirus 3. The data set can be described thus: Antiviral activity against Parainfluenza 3 virus. The format is functional, organism-based.
Conditions: not given
For the molecule `O=C(Cn1c(=O)c(I)cn(CCCCCOc2ccc(Br)cc2)c1=O)Nc1ccc(Oc2ccccc2)cc1`, the inhibition entry was “inactive”.
Same read-out and setting: with `O=C(Cn1c(=O)ccn(COCCOCc2ccc(Br)cc2)c1=O)Nc1ccc(Oc2ccccc2)cc1` the entry was “inactive”; with `O=C(Cn1c(=O)ccn(Cc2ccc(Oc3ccc(Br)cc3)cc2)c1=O)Nc1ccc(Oc2ccccc2)cc1`, “inactive”.

The next data set has as its system Influenza A virus. The experiment in a line: Antiviral activity against Influenza A virus H1N1.
Conditions: not given
It counts as functional, organism-based. The essentials:
as §3
With `O=C(Cn1c(=O)c(I)cn(CCCCCOc2ccc(Br)cc2)c1=O)Nc1ccc(Oc2ccccc2)cc1`, the inhibition result is “inactive”.
Still for that read-out and setting: with `O=C(Cn1c(=O)ccn(COCCOCc2ccc(Br)cc2)c1=O)Nc1ccc(Oc2ccccc2)cc1` the entry was “inactive”; with `O=C(Cn1c(=O)ccn(Cc2ccc(Oc3ccc(Br)cc3)cc2)c1=O)Nc1ccc(Oc2ccccc2)cc1`, “inactive”.

Tested on in another data set: not listed separately
The data set can be described thus: Cytotoxicity against Varicella zoster virus infected HEL cells assessed as alteration of cell morphology incubated for 3 days by microscopy. The conditions noted are these: human, HEL cells infected with Varicella zoster virus. It counts as cell-based. Put shortly:
as §1
As for `O=C(Cn1c(=O)c(I)cn(CCCCCOc2ccc(Br)cc2)c1=O)Nc1ccc(Oc2ccccc2)cc1`, the MCC at 72 h was greater than 100 µM.
With `O=C(Cn1c(=O)ccn(COCCOCc2ccc(Br)cc2)c1=O)Nc1ccc(Oc2ccccc2)cc1`, the MCC at 72 h is greater than 100 µM.
For `O=C(Cn1c(=O)ccn(Cc2ccc(Oc3ccc(Br)cc3)cc2)c1=O)Nc1ccc(Oc2ccccc2)cc1`, the MCC at 72 h came out at 20 µM.

In the next data set the test system is Human alphaherpesvirus 1. The data set can be described thus: Antiviral activity against HSV1 KOS.
Conditions: not given
The format is functional, organism-based. The essentials: as §2
As for `O=C(Cn1c(=O)c(I)cn(CCCCCOc2ccc(Br)cc2)c1=O)Nc1ccc(Oc2ccccc2)cc1`, the inhibition entry was “inactive”.
On the same count and under the same terms, the result for `O=C(Cn1c(=O)ccn(COCCOCc2ccc(Br)cc2)c1=O)Nc1ccc(Oc2ccccc2)cc1` reads “inactive”; that for `O=C(Cn1c(=O)ccn(Cc2ccc(Oc3ccc(Br)cc3)cc2)c1=O)Nc1ccc(Oc2ccccc2)cc1`, “inactive”.

Another data set has as its system Human betaherpesvirus 5. The data set can be described thus: Antiviral activity against human cytomegalovirus AD169 infected in HEL cells assessed as reduction in viral plaque formation. The following applies: Human betaherpesvirus 5, AD169, HEL. The format is functional, organism-based. The essentials: (§5)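 Confluent HEL fibroblasts were infected with 100 PFU of HCMV in the presence of varying compound concentrations. Plaques were counted once plaque formation was complete in untreated infected controls.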
For `O=C(Cn1c(=O)c(I)cn(CCCCCOc2ccc(Br)cc2)c1=O)Nc1ccc(Oc2ccccc2)cc1`, the 50% effective concentration (EC50) was greater than 20 µM.
Same read-out and setting: the result for `O=C(Cn1c(=O)ccn(COCCOCc2ccc(Br)cc2)c1=O)Nc1ccc(Oc2ccccc2)cc1` reads greater than 20 µM.
The same measure, in the same setting: the result for `O=C(Cn1c(=O)ccn(Cc2ccc(Oc3ccc(Br)cc3)cc2)c1=O)Nc1ccc(Oc2ccccc2)cc1` reads greater than 0.8 µM.

The subject of a further data set is Human herpesvirus 2 strain G. The data set can be described thus: Antiviral activity against HSV2 G Lyons. It counts as functional, organism-based.
Conditions: not given
Turning to `O=C(Cn1c(=O)c(I)cn(CCCCCOc2ccc(Br)cc2)c1=O)Nc1ccc(Oc2ccccc2)cc1`, the inhibition entry was “inactive”.
On the same count and under the same terms, the result for `O=C(Cn1c(=O)ccn(COCCOCc2ccc(Br)cc2)c1=O)Nc1ccc(Oc2ccccc2)cc1` reads “inactive”; that for `O=C(Cn1c(=O)ccn(Cc2ccc(Oc3ccc(Br)cc3)cc2)c1=O)Nc1ccc(Oc2ccccc2)cc1`, “inactive”.

For the next data set, the system named is Mammalian orthoreovirus 1. The experiment in a line: Antiviral activity against Reovirus 1. It counts as functional.
Conditions: not given
In the case of `O=C(Cn1c(=O)c(I)cn(CCCCCOc2ccc(Br)cc2)c1=O)Nc1ccc(Oc2ccccc2)cc1`, the inhibition entry was “inactive”.
Take `O=C(Cn1c(=O)ccn(COCCOCc2ccc(Br)cc2)c1=O)Nc1ccc(Oc2ccccc2)cc1`: the inhibition result is “inactive”.
Turning to `O=C(Cn1c(=O)ccn(Cc2ccc(Oc3ccc(Br)cc3)cc2)c1=O)Nc1ccc(Oc2ccccc2)cc1`, the inhibition entry was “inactive”.

For a further data set, the system named is Vaccinia virus. The data set can be described thus: Antiviral activity against Vaccinia virus Lederle. It counts as functional, organism-based. The conditions noted are these: Orthopoxvirus vaccinia. Put shortly: as §3
For the molecule `O=C(Cn1c(=O)c(I)cn(CCCCCOc2ccc(Br)cc2)c1=O)Nc1ccc(Oc2ccccc2)cc1`, the inhibition entry is “inactive”.
As to `O=C(Cn1c(=O)ccn(COCCOCc2ccc(Br)cc2)c1=O)Nc1ccc(Oc2ccccc2)cc1`, the inhibition entry is “inactive”.
With `O=C(Cn1c(=O)ccn(Cc2ccc(Oc3ccc(Br)cc3)cc2)c1=O)Nc1ccc(Oc2ccccc2)cc1`, the inhibition result was “inactive”.

A further data set has as its system Human betaherpesvirus 5. The experiment in a line: Antiviral activity against human cytomegalovirus Davis infected in HEL cells assessed as reduction in viral plaque formation. It counts as functional, organism-based. The conditions noted are these: Human betaherpesvirus 5, Davis. Put shortly: as §5
Consider `O=C(Cn1c(=O)c(I)cn(CCCCCOc2ccc(Br)cc2)c1=O)Nc1ccc(Oc2ccccc2)cc1`, for which the EC50 is greater than 20 µM.
For the molecule `O=C(Cn1c(=O)ccn(COCCOCc2ccc(Br)cc2)c1=O)Nc1ccc(Oc2ccccc2)cc1`, the EC50 was greater than 20 µM.
On the same count and under the same terms, the result for `O=C(Cn1c(=O)ccn(Cc2ccc(Oc3ccc(Br)cc3)cc2)c1=O)Nc1ccc(Oc2ccccc2)cc1` reads greater than 0.8 µM.

Another data set deals with Vesicular stomatitis virus. The data set can be described thus: Antiviral activity against Vesicular stomatitis virus. The format is functional, organism-based.
Conditions: not given
The essentials: as §3
As to `O=C(Cn1c(=O)c(I)cn(CCCCCOc2ccc(Br)cc2)c1=O)Nc1ccc(Oc2ccccc2)cc1`, the inhibition result was “inactive”.
Take `O=C(Cn1c(=O)ccn(COCCOCc2ccc(Br)cc2)c1=O)Nc1ccc(Oc2ccccc2)cc1`: the inhibition result is “inactive”.
Consider `O=C(Cn1c(=O)ccn(Cc2ccc(Oc3ccc(Br)cc3)cc2)c1=O)Nc1ccc(Oc2ccccc2)cc1`, for which the inhibition result is “inactive”.

The next data set relates to Sindbis virus. The data set can be described thus: Antiviral activity against Sindbis virus. It counts as functional, organism-based.
Conditions: not given
As to `O=C(Cn1c(=O)c(I)cn(CCCCCOc2ccc(Br)cc2)c1=O)Nc1ccc(Oc2ccccc2)cc1`, the inhibition entry was “inactive”.
As for `O=C(Cn1c(=O)ccn(COCCOCc2ccc(Br)cc2)c1=O)Nc1ccc(Oc2ccccc2)cc1`, the inhibition entry is “inactive”.
In the case of `O=C(Cn1c(=O)ccn(Cc2ccc(Oc3ccc(Br)cc3)cc2)c1=O)Nc1ccc(Oc2ccccc2)cc1`, the inhibition entry is “inactive”.
